From ChEMBL document CHEMBL3745654, “N-Alkylated arylsulfonamides of (aryloxy)ethyl piperidines: 5-HT(7) receptor selectivity versus multireceptor profile” (Bioorg Med Chem, 2016)
Calls of active or inactive are those of the source. The calls are words filed in the database; no cut-off is given here.

How the values were obtained:
[1] = target: T1, 5-hydroxytryptamine receptor 1A (Homo sapiens, UniProt P08908); experiment: Displacement of [3H]-8-OH-DPAT from human 5-HT1A receptor expressed in HEK293 cells incubated for 1 hr; format: cell-based
T1 sequence (P08908 whole entry): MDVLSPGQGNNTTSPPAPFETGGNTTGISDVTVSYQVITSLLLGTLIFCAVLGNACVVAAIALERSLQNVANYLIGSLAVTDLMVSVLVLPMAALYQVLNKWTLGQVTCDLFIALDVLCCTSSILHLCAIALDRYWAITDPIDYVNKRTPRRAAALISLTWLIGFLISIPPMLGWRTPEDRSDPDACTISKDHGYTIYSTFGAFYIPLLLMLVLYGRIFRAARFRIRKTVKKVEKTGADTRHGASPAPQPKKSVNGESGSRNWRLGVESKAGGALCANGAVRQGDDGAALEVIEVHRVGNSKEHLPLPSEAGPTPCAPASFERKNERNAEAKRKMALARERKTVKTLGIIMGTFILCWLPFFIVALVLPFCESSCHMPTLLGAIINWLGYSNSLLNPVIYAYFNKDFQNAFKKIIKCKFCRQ
Summary of the method: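 Membranes from HEK293 cells stably expressing human 5-HT1A receptor, with [3H]-8-OH-DPAT (187 Ci/mmol). Buffer: 50 mM Tris-HCl, 0.1 mM EDTA, 4 mM MgCl2, pargyline, 0.1% ascorbate. Incubation 1 h at room temperature, then filtration. Non-specific binding defined with 5-HT. Triplicates at 7–8 concentrations. Ki by Cheng–Prusoff.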

[2] = target: 5-hydroxytryptamine receptor 2A (Homo sapiens, UniProt P28223); experiment: Displacement of [3H]-ketanserin from human 5-HT2A receptor expressed in HEK293 cells incubated for 1 hr; format: cell-based
Summary of the method: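 Membranes from HEK293 cells stably expressing human 5-HT2A receptor, with [3H]-ketanserin (66.9 Ci/mmol). Incubation 1 h at 37 °C, then rapid filtration and counting. Triplicates at 7–8 concentrations (10^-11 to 10^-4 M). Ki by Cheng–Prusoff; means of at least three experiments.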

[3] = target: 5-hydroxytryptamine receptor 7 (Homo sapiens, UniProt P34969); experiment: Displacement of [3H]-5-CT from human 5-HT7B receptor expressed in HEK293 cells incubated for 1 hr; format: cell-based
Summary of the method: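 Membranes from HEK293 cells stably expressing human 5-HT7b receptor, with [3H]-5-CT (39.2 Ci/mmol). Buffer: 50 mM Tris-HCl, 4 mM MgCl2, pargyline, 0.1% ascorbate. Incubation 1 h at 37 °C, then rapid filtration and counting of filter radioactivity. Non-specific binding defined with 5-HT. Triplicates at 7–8 concentrations (10^-11 to 10^-4 M). Ki by Cheng–Prusoff.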

D(2) dopamine receptor = D(2) dopamine receptor (Homo sapiens, UniProt P14416); experiment: Displacement of [3H]-Raclopride from human dopamine D2L receptor expressed in HEK293 cells incubated for 1 hr; format: cell-based
Summary of the method: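 Membranes from HEK293 cells stably expressing human D2L receptor, with [3H]-raclopride (74.4 Ci/mmol). Buffer: Tris-HCl, EDTA, MgCl2, 120 mM NaCl, 5 mM KCl, 1.5 mM CaCl2, ascorbate. Incubation 1 h at 37 °C, then filtration. Non-specific binding defined with (+)butaclamol. Triplicates at 7–8 concentrations (10^-11 to 10^-4 M). Ki by Cheng–Prusoff.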

[4] = Metabolic stability in mouse liver microsomes assessed as retention time of compound at 20 uM at pH 7.4 incubated for 15 mins by UPLC/MS analysis in presence of NADPH; format: ADME; conditions: pH 7.4, 0.25 h
Summary of the method: (§1)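 Compound (20 µM) incubated with mouse liver microsomes (0.2 mg/ml) in 100 mM potassium phosphate, pH 7.4, 37 °C. Reaction started with NADPH-regenerating system; blank without NADPH run in parallel. Sampling at 5, 15, 30 and 60 min (some to 120 min), in duplicate. Levallorphan internal standard; UPLC/MS quantitation. t1/2 from ln % remaining vs time.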

[5] = Half life in mouse liver microsomes at 20 uM at pH 7.4 incubated for 15 mins by UPLC/MS analysis in presence of NADPH; format: ADME; summary of the method: as §1
[6] = Drug metabolism in mouse liver microsomes assessed as retention time of N-dealkylated metabolite at 20 uM at pH 7.4 incubated for 15 mins by UPLC/MS analysis in presence of NADPH; format: ADME; conditions: pH 7.4, 0.25 h; summary of the method: as §1
[7] = Intrinsic clearance in mouse liver microsomes at 20 uM at pH 7.4 incubated for 15 mins by UPLC/MS analysis in presence of NADPH; format: ADME; conditions: read-out: CLH
[8] = Drug metabolism in mouse liver microsomes assessed as retention time of hydroxylated metabolite at 20 uM at pH 7.4 incubated for 15 mins by UPLC/MS analysis in presence of NADPH; format: ADME; conditions: pH 7.4, 0.25 h; summary of the method: as §1
Mus musculus [9] = experiment: Antidepressant-like activity in Swiss albino mouse assessed as reduction in immobility time at 1.25 mg/kg, ip dosed 30 mins before test measured after 6 mins by forced swim test; format: functional, organism-based
Summary of the method: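 Male Swiss albino mice (22–26 g), 7–12/group, used once; drug in distilled water, given ip 30 min before test. Observer blind to treatment. Mice swam 6 min in a glass cylinder (25 cm high, 10 cm diameter) holding 10 cm of water at 23–25 °C. Immobility (floating, only small head-keeping movements) was timed over the last 4 min. One-way ANOVA, then Bonferroni vs vehicle.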

Mus musculus [10] = experiment: Toxicity in Swiss albino mouse assessed as effect on spontaneous locomotor activity at 1.25 mg/kg, ip dosed 30 mins before test measured after 2 to 6 mins; format: organism-based; conditions: in vivo
Summary of the method: (§2)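 Swiss albino mice given reference drug ip 30 min before testing (citalopram in water; SB-269970 suspended in 1% aqueous Tween 80). Ambulation counted from 2 to 6 min in individual cages by activity monitor.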

Mus musculus [11] = experiment: Antidepressant-like activity in Swiss albino mouse assessed as reduction in immobility time at 10 mg/kg, ip dosed 30 mins before test measured after 6 mins by forced swim test; format: functional, organism-based
Summary of the method: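 Male Swiss albino mice (22–26 g), 7–12/group, used once; drug suspended in 1% aqueous Tween 80 just before use, given ip 30 min before test. Blind observer. 6-min swim in a glass cylinder (25 × 10 cm) with 10 cm of water at 23–25 °C. Immobility timed over the final 4 min. Data as mean ± SEM; one-way ANOVA, then Bonferroni vs vehicle.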

Mus musculus [12] = experiment: Toxicity in Swiss albino mouse assessed as effect on spontaneous locomotor activity at 10 mg/kg, ip dosed 30 mins before test measured after 2 to 6 mins; format: organism-based; conditions: in vivo; summary of the method: as §2

Sequence of 5-hydroxytryptamine receptor 7 (P34969 whole entry): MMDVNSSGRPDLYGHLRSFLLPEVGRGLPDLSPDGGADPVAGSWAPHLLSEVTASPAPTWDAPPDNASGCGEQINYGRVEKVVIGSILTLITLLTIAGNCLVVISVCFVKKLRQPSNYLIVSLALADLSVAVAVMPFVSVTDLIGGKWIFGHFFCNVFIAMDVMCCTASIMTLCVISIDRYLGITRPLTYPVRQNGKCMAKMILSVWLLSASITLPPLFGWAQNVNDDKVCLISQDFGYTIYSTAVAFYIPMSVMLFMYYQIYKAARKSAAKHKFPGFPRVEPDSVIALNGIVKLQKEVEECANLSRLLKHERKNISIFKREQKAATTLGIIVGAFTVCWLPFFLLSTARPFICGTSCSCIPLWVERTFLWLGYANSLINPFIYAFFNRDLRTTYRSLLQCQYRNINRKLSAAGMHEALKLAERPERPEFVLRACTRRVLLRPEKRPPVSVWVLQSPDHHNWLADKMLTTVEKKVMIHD
Sequence of D(2) dopamine receptor (P14416 whole entry): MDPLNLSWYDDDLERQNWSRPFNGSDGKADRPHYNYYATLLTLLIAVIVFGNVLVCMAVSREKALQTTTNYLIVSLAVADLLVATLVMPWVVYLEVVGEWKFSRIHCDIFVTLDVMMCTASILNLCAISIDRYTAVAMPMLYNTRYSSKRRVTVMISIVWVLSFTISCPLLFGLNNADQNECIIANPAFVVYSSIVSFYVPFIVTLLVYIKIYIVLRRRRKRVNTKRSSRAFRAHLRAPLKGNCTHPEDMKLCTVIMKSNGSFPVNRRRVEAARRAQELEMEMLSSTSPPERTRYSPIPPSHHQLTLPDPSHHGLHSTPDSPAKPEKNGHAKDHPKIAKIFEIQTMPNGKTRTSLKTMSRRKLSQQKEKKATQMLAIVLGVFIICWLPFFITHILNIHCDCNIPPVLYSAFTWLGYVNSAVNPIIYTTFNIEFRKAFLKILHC
Sequence of 5-hydroxytryptamine receptor 2A (P28223 whole entry): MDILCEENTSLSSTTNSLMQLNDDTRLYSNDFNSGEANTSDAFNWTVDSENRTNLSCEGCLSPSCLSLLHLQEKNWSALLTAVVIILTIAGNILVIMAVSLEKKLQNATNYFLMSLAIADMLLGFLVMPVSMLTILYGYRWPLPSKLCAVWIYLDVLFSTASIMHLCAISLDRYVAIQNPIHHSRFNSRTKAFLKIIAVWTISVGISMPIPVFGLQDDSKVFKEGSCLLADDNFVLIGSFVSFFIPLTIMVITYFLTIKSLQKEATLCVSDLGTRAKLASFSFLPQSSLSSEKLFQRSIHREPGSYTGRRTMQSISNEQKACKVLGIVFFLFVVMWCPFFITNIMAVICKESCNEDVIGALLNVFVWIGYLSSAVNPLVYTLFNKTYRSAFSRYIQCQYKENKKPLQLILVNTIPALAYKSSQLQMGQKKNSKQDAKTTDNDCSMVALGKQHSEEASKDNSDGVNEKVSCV

CN(C1CCN(CCOc2ccccc2C(C)(C)C)CC1)S(=O)(=O)c1ccc(F)cc1
Ki [1]: 9050 nM | Ki [2]: 1070 nM | Ki [3]: 58 nM | Ki (D(2) dopamine receptor): 324 nM

Cn1cc(S(=O)(=O)NC2CCN(CCOc3ccccc3-c3ccccc3)CC2)cn1
Retention_time [4]: 4.45 min | half-life at 20 µM [5]: < 20 min | Retention_time [6]: 3.85 min | microsomal CLint at 20 µM [7]: > 200 µL/min/mg

CN(C1CCN(CCOc2ccccc2C(C)(C)C)CC1)S(=O)(=O)c1ccccc1
Ki [1]: 2350 nM | Ki [2]: 1250 nM | Ki [3]: 70 nM | Ki (D(2) dopamine receptor): 360 nM

CC(C)(C)c1ccccc1OCCN1CCC(N(CC2CC2)S(=O)(=O)c2ccc(F)cc2)CC1
Ki [1]: 14000 nM | Ki [2]: 1330 nM | Ki [3]: 53 nM | Ki (D(2) dopamine receptor): 160 nM

CC(C)c1ccccc1OCCN1CCC(N(CC2CC2)S(=O)(=O)c2cnn(C)c2)CC1
Ki [1]: 214 nM | Ki [2]: 378 nM | Ki [3]: 56 nM | Ki (D(2) dopamine receptor): 18 nM

CC(C)c1ccccc1OCCN1CCC(N(C)S(=O)(=O)c2cnn(C)c2)CC1
Ki [1]: 346 nM | Ki [2]: 121 nM | Ki [3]: 10 nM | Ki (D(2) dopamine receptor): 46 nM

CC(C)c1ccccc1OCCN1CCC(N(C)S(=O)(=O)c2ccccc2)CC1
Ki [1]: 140 nM | Ki [2]: 264 nM | Ki [3]: 9 nM | Ki (D(2) dopamine receptor): 60 nM

Cn1cc(S(=O)(=O)NC2CCN(CCOc3ccccc3C(C)(C)C)CC2)cn1
Retention_time [4]: 4.72 min | Retention_time [8]: 3.62 min | half-life at 20 µM [5]: < 20 min | microsomal CLint at 20 µM [7]: > 200 µL/min/mg

CN(C1CCN(CCOc2ccccc2-c2ccccc2)CC1)S(=O)(=O)c1ccccc1
Ki [1]: 62 nM | Ki [2]: 42 nM | Ki [3]: 100 nM | Ki (D(2) dopamine receptor): 52 nM

CC(C)c1ccccc1OCCN1CCC(N(C)S(=O)(=O)c2cccc(F)c2)CC1
Ki [1]: 190 nM | Ki [2]: 230 nM | Ki [3]: 18 nM | Ki (D(2) dopamine receptor): 45 nM

CC(C)c1ccccc1OCCN1CCC(N(C)S(=O)(=O)c2ccc(F)cc2)CC1
Ki [1]: 180 nM | Ki [2]: 382 nM | Ki [3]: 13 nM | Ki (D(2) dopamine receptor): 50 nM

CN(C1CCN(CCOc2ccccc2-c2ccccc2)CC1)S(=O)(=O)c1ccc(F)cc1
Ki [1]: 30 nM | Ki [2]: 69 nM | Ki [3]: 5 nM | Ki (D(2) dopamine receptor): 54 nM

CN(C1CCN(CCOc2ccccc2C(C)(C)C)CC1)S(=O)(=O)c1cccc(F)c1
Ki [1]: 4510 nM | Ki [2]: 1930 nM | Ki [3]: 68 nM | Ki (D(2) dopamine receptor): 290 nM

CN(C)CCCC1(c2ccc(F)cc2)OCc2cc(C#N)ccc21 (stereo not drawn) [CITALOPRAM]
Activity (Mus musculus [9]): Active | Activity (Mus musculus [10]): Non-toxic

CC1CCN(CC[C@H]2CCCN2S(=O)(=O)c2cccc(O)c2)CC1
Activity (Mus musculus [11]): Active | Activity (Mus musculus [12]): Non-toxic

CC(C)c1ccccc1OCCN1CCC(N(CC2CC2)S(=O)(=O)c2ccc(F)cc2)CC1
Ki [1]: 249 nM | Ki [2]: 413 nM | Ki [3]: 28 nM | Ki (D(2) dopamine receptor): 20 nM

O=S(=O)(c1ccc(F)cc1)N(CC1CC1)C1CCN(CCOc2ccccc2-c2ccccc2)CC1
Ki [1]: 342 nM | Ki [2]: 70 nM | Ki [3]: 18 nM | Ki (D(2) dopamine receptor): 37 nM

CC(C)c1ccccc1OCCN1CCC(N(CC2CC2)S(=O)(=O)c2cccc(F)c2)CC1
Ki [1]: 158 nM | Ki [2]: 429 nM | Ki [3]: 56 nM | Ki (D(2) dopamine receptor): 15 nM
